The text below walks through data of ChEMBL document CHEMBL1649179, “Pharmacokinetics of LB80331 and LB80317 following oral administration of LB80380, a new antiviral agent for chronic hepatitis B (CHB), in healthy adult subjects, CHB patients, and mice” (Antimicrob Agents Chemother, 2009).

Series [1] relates to Homo sapiens. Nature of the series: Tmax in chronic hepatitis B virus infected patient assessed as (1-((2-amino-9H-purin-9-yl)methyl)cyclopropoxy)me at 240 mg, po qd for 4 weeks by LC-MS analysis. As to conditions: in vivo, 672 h. Format: ADME, organism-based. An outline of the steps:
(§1)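 Daily oral LB80380 was given to CHB patients over 4 weeks. Blood was drawn on day 1 and at steady state (weeks 2–4), predose and 0.5–24 h postdose. Plasma LB80331 (LLOQ 5 ng/ml) and LB80317 (LLOQ 10 ng/ml) were measured by LC-MS/MS after protein-precipitation extraction. Tmax was taken by noncompartmental analysis.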

For series [2], the system named is Homo sapiens. Nature of the series: Cmax in high fat diet fed healthy human assessed as (1-((2-amino-9H-purin-9-yl)methyl)cyclopropoxy)me at 60 mg, po administered as single dose by LC-MS analysis. Format: ADME, organism-based. As to conditions: in vivo. Further details: dose 60 mg, route oral. An outline of the steps: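 Healthy subjects given a single oral dose after an overnight fast or after a high-fat breakfast. Plasma LB80331 measured by validated LC-MS/MS (LLOQ 5 ng/ml) after protein precipitation. Cmax by noncompartmental analysis.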

Series [3] concerns Liver. Nature of the series: Tmax in CD-1 mouse liver assessed as di- and triphosphates of (1-((2-amino-9H-purin-9-yl)methyl)cyclopropoxy)me at 30 mg/kg, po administered as single dose by LC-MS analysis. Format: ADME, organism-based. The conditions noted are these: in vivo. Further details: dose 30 mg/kg, route oral. An outline of the steps:
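Male CD-1 mice received 30 mg/kg orally in 100% PEG 400. Plasma and snap-frozen liver were taken from 3 mice per time point at 1, 2, 4, 6, 10, 24 and 36 h. Samples were extracted with perchloric acid and neutralized with ammonium bicarbonate. Free LB80331/LB80317 was measured directly by LC-MS/MS; total, including di- and triphosphates, was measured after calf intestinal phosphatase treatment.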

The test system of series [4] is Homo sapiens. Nature of the series: AUC (0 to infinity) in chronic hepatitis B virus infected patient assessed as (1-((2-amino-9H-purin-9-yl)methyl)cyclopropoxy)me at 120 mg, po administered as single dose by LC-MS analysis. Format: ADME, organism-based, Plasma. Further details: dose 120 mg, time infinity, route oral. The conditions noted are these: in vivo. An outline of the steps: (§2)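 CHB patients (HBsAg/HBeAg positive), six per dose cohort, given a first oral dose on day 1. Plasma sampled at baseline. Analysis by validated LC-MS/MS after protein precipitation with a stable-isotope internal standard; LLOQ 5 ng/ml for LB80331. Noncompartmental analysis gives Cmax and AUC0-∞.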

In series [5] the test system is Plasma. Nature of the series: AUC (0 to 36 hrs) in CD-1 mouse plasma assessed as (1-((2-amino-9H-purin-9-yl)methyl)cyclopropoxy)me at 30 mg/kg, po administered as single dose by LC-MS analysis. Format: ADME, organism-based. Further details: time < 36 hr, dose 30 mg/kg, route oral. The conditions noted are these: in vivo. An outline of the steps:
(§3)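 Male CD-1 mice given a single oral dose in 100% PEG 400. Samples extracted with perchloric acid and neutralized with ammonium bicarbonate. One aliquot assayed for the free analyte; the other treated with calf intestinal phosphatase to give the total including di-/triphosphates. Analysis by LC-MS/MS.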

The test system of series [6] is Homo sapiens. Nature of the series: Cmax in chronic hepatitis B virus infected patient assessed as (1-((2-amino-9H-purin-9-yl)methyl)cyclopropoxy)me at 30 mg, po qd for 4 weeks by LC-MS analysis. Further details: dose 30 mg, route oral. Format: ADME, organism-based. As to conditions: in vivo, 672 h. An outline of the steps:
(§4)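 CHB patients, oral once daily for 4 weeks. Plasma sampled at steady state (weeks 2–4), predose and at 0.5, 1, 2, 3, 4, 6, 8 and 24 h postdose. LB80331 measured by validated LC-MS/MS (LLOQ 5 ng/ml) after protein precipitation with a stable-isotope internal standard. Cmax by noncompartmental analysis.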

Series [7] has as its system Homo sapiens. Nature of the series: Cmax in chronic hepatitis B virus infected patient assessed as (1-((2-amino-9H-purin-9-yl)methyl)cyclopropoxy)me at 120 mg, po administered as single dose by LC-MS analysis. Format: ADME, organism-based. Further details: dose 120 mg, route oral. The conditions noted are these: in vivo. The method, boiled down:
as §2

The test system of series [8] is Homo sapiens. Nature of the series: Oral clearance in chronic hepatitis B virus infected patient assessed as (1-((2-amino-9H-purin-9-yl)methyl)cyclopropoxy)me at 30 mg, po administered as single dose by LC-MS analysis. Format: ADME, organism-based. As to conditions: in vivo. The method, boiled down:
(§5)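 Oral LB80380 was given once daily for 4 weeks to CHB patients. Plasma LB80331 was quantified by validated LC-MS/MS after protein precipitation, with stable-isotope internal standard, at baseline and steady state (weeks 2–4), 0–24 h postdose. Noncompartmental CL/F was calculated as dose (adjusted for LB80380/LB80331 molecular weights) divided by AUC (AUC0-∞ single dose; AUC0-24 steady state).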

The subject of series [9] is Homo sapiens. Nature of the series: Tmax in chronic hepatitis B virus infected patient assessed as (1-((2-amino-9H-purin-9-yl)methyl)cyclopropoxy)me at 60 mg, po qd for 4 weeks by LC-MS analysis. Format: ADME, organism-based. As to conditions: in vivo, 672 h. The method, boiled down: as §1
Series [10] has as its system Liver. Nature of the series: Cmax in CD-1 mouse liver assessed as (1-((2-amino-9H-purin-9-yl)methyl)cyclopropoxy)me at 30 mg/kg, po administered as single dose by LC-MS analysis. Further details: dose 30 mg/kg, route oral. Format: ADME, organism-based. The conditions noted are these: in vivo. The method, boiled down: as §3
Series [11] deals with Homo sapiens. Nature of the series: Tmax in high fat diet fed healthy human assessed as (1-((2-amino-9H-purin-9-yl)methyl)cyclopropoxy)me assessed as (1-((2-amino-9H-purin-9-yl)methyl)cyclopropoxy)me at 60 mg, po administered as single dose by LC-MS analysis. Format: ADME, organism-based. As to conditions: in vivo. The method, boiled down: (§6)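 Healthy subjects received a single oral 60-mg dose after a high-fat breakfast or after an overnight fast. Plasma LB80331 was assayed by validated LC-MS/MS (LLOQ 5 ng/ml; intra- and interassay precision and accuracy <10%). Tmax was obtained by noncompartmental analysis.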

For series [12], the system named is Plasma. Nature of the series: Half life in CD-1 mouse plasma assessed as (1-((2-amino-9H-purin-9-yl)methyl)cyclopropoxy)me at 30 mg/kg, po administered as single dose by LC-MS analysis. Format: ADME, organism-based. The arrangement: dose 30 mg/kg, route oral. As to conditions: in vivo. The method, boiled down:
as §3

Series [13] relates to Homo sapiens. Nature of the series: Oral clearance in chronic hepatitis B virus infected patient assessed as (1-((2-amino-9H-purin-9-yl)methyl)cyclopropoxy)me at 120 mg, po qd for 4 weeks by LC-MS analysis. Format: ADME, organism-based. The conditions noted are these: in vivo, 672 h. The method, boiled down: as §5
Series [14] concerns Homo sapiens. Nature of the series: Half life in chronic hepatitis B virus infected patient assessed as (1-((2-amino-9H-purin-9-yl)methyl)cyclopropoxy)me at 30 mg, po administered as single dose by LC-MS analysis. Format: ADME, organism-based. The conditions noted are these: in vivo. The method, boiled down: (§7)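 CHB patients given LB80380 orally once daily for 4 weeks. Plasma was sampled on day 1 and at steady state (weeks 2–4), predose and 0.5, 1, 2, 3, 4, 6, 8 and 24 h postdose. LB80331 was measured by validated LC-MS/MS (LLOQ 5 ng/ml). Terminal-phase apparent t1/2 came from noncompartmental analysis and was flagged if extrapolated AUC exceeded 20% of AUC0-24.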

In series [15] the test system is Homo sapiens. Nature of the series: Cmax in chronic hepatitis B virus infected patient assessed as (1-((2-amino-9H-purin-9-yl)methyl)cyclopropoxy)me at 240 mg, po qd for 4 weeks by LC-MS analysis. Format: ADME, organism-based. Further details: dose 240 mg, route oral. The conditions noted are these: in vivo, 672 h. The method, boiled down:
as §4

For series [16], the system named is Homo sapiens. Nature of the series: Tmax in chronic hepatitis B virus infected patient assessed as (1-((2-amino-9H-purin-9-yl)methyl)cyclopropoxy)me at 240 mg, po administered as single dose by LC-MS analysis. As to conditions: in vivo. Format: ADME, organism-based. The method, boiled down:
as §1

For series [17], the system named is Homo sapiens. Nature of the series: Tmax in fasted healthy human assessed as (1-((2-amino-9H-purin-9-yl)methyl)cyclopropoxy)me assessed as (1-((2-amino-9H-purin-9-yl)methyl)cyclopropoxy)me at 60 mg, po administered as single dose by LC-MS analysis. Format: ADME, organism-based. The conditions noted are these: in vivo. The method, boiled down:
as §6

Series [18] deals with Liver. Nature of the series: AUC (0 to infinity) in CD-1 mouse liver assessed as (1-((2-amino-9H-purin-9-yl)methyl)cyclopropoxy)me at 30 mg/kg, po administered as single dose by LC-MS analysis. Format: ADME, organism-based. As to conditions: in vivo. Further details: time infinity, dose 30 mg/kg, route oral. An outline of the steps:
as §3

Series [19] concerns Homo sapiens. Nature of the series: Half life in chronic hepatitis B virus infected patient assessed as (1-((2-amino-9H-purin-9-yl)methyl)cyclopropoxy)me at 60 mg, po qd for 4 weeks by LC-MS analysis. Format: ADME, organism-based. The conditions noted are these: in vivo, 672 h. The method, boiled down:
as §7

As for `Nc1ncc2ncn(CC3(OCP(=O)(O)O)CC3)c2n1` [BESIFOVIR], the time of peak concentration (Tmax) in series [1] stood at 2 h; in series [3], 1 h; in [9] it was 2 h; in series [11], 4 h; in series [16], 2 h; in series [17] it was 1.5 h. The peak concentration (Cmax) in series [2] was found to be 246 ng/mL; in series [6], 192 ng/mL; in series [7] it was 805 ng/mL; in [10], 44 µM; in series [15], 1164 ng/mL. Moreover, the exposure (AUC) was determined as 4374 ng·h/mL in series [4], 17 µM·h in series [5] and 102 µM·h in series [18]. The CL/F in series [8] turned out to be 288 mL/min; in series [13], 304 mL/min. Also, the results for the t1/2 in series [12], in [14] and in series [19] were 2 h, 2.5 h and 3 h, respectively.
